Compound activity from PubChem.
A selection: hits, their analogues and other compounds. The true share with any hit is near 2.1%.
Arbovirus inh = antivirals against arbovirus infection, primary screen, cell-based, full library, 10K replicate subset; arbovirus infection cell-based antiviral screen; inhibition, % at 10 µM; hit rate 0.37% among 200,000; in the data active = inhibition above about 30%
Autophagy mod = autophagy modulators in MEF cells, primary screen, imaging, high-content, MEF GFP-LC3. MEF GFP-LC3 puncta imaging; test concentration mostly 10 µM. calls only at 10 µM (by protocol). hit rate 0.98% among 190,000;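 active = percentage of spot-positive cells more than 3 SD above its plate mean, without a fluorescence outlier flag or 80% toxicity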;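 also: spot-positive cell cutoff set from DMSO-treated cells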
PKD1 inh = inhibitors of human PKD1 kinase, biochemical, fluorescence polarization. Serine/threonine-protein kinase D1 (Homo sapiens), Q15139. PKD1 kinase fluorescence polarization assay. inhibition, % (test concentration not listed). hit rate 0.056% among 200,000. AID 797, 2007; in the data active = inhibition above about 50%
RBBP9 inh = human RBBP9 inhibitors, primary screen, biochemical, fluorescence polarization, FP-Rh probe, HTS; hit rate 0.2% among 220,000; Serine hydrolase RBBP9 (Homo sapiens), O75884; recombinant RBBP9; inhibition, % at 7.94 µM;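 active = inhibition above the campaign mean of all tested compounds plus 3 SD, cut at about 14% in these data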;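 also: plate controls were DMSO wells with RBBP9 for no effect and wells lacking RBBP9 protein for full effect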
Target sequence (O75884 whole entry, looked up): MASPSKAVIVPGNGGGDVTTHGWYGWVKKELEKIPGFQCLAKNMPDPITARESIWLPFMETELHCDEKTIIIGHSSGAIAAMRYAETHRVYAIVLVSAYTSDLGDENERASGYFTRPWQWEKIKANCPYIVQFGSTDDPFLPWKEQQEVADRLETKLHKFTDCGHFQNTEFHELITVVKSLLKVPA
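System: RBBP9 protein | Quantity: 2.5 µM RBBP9 dispensing solution, before mixing | Reagent: FP-Rh probe, 375 nM dispensing solution | Timing: Enzyme-compound preincubation 30 min, then probe labeling 45 min, 25 °C | Measured by: Fluorescence polarization | Read-out: % inhibition | Replication: One well per compound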
Ins promoter up = insulin promoter activators in MIN6 cells, imaging, high-content screening, mouse beta cells; MIN6 insulin promoter-GFP reporter; active compounds read high; z-score at 5 µM; hit rate 0.3% among 190,000;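 active = z-score above 3 at 5 µM with at least 500 cells counted in the well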
INS promoter inh = inhibitors of insulin promoter-driven GFP, primary screen, imaging, TRM-6 cells, eGFP reporter, cell count. reporter expression induced with tamoxifen. inhibition, % at 2 µM. hit rate 0.9% among 130,000;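 active = inhibition above the mean plus 3 SD, with well images judged a real hit on visual review, cut at about 60% in these data, passing the limit was not always enough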
PKD FP artifact = fluorescence polarization interference in PKD1 assay, artefact control for PKD1 inhibitor project, biochemical, 140K library | shares compounds with PKD1 inh | PKD1 FP assay interference counter-screen | inhibition, % at 10 µM | 85 tested, under 10 active; call rule not given here
An asterisk follows results filed as active; i = inactive; u = inconclusive; x = not tested or not shown; + = active, no number.

SMILES | Arbovirus inh | Autophagy mod | PKD1 inh | RBBP9 inh | Ins promoter up | INS promoter inh | others
Cc1cc2c3c(c1C)C1(C(=O)N3C(C)(C)CC2C)C(C#N)=C(N)Oc2n[nH]c(C)c21 (stereo not given) | 12 | i | -3 | -7 | 0.33 | 0
COc1cccc(NC(=O)N2CCN(c3nnnn3-c3ccccc3)CC2)c1 | -8 | i | 4 | 0 | 3.1* | x
O=C(O)c1ccccc1C(=O)Nc1n[nH]c(=S)s1 | 2 | i | 2 | -9 | 0.67 | x
O=C(Nc1ccccc1)ON=C1c2ccccc2-c2ccccc21 | 4 | i | 51* | -7 | -0.05 | 24 | PKD FP artifact=4
COc1ccc2nc3sc(C(=O)NCCCN4CCc5ccccc5C4)cc3cc2c1 | -1 | i | 56* | -7 | -0.36 | 11 | PKD FP artifact=-17
O=C(NC1CCCC1)C(c1ccsc1)N(C(=O)Cc1cccs1)c1ccccc1 (stereo not given) | 2 | i | -12 | 3 | 0.26 | 27
C=CCn1c(SC(C)C(=O)NCc2ccc3c(c2)OCO3)nnc1C1CCCCC1 (stereo not given) | 1 | i | 97* | -7 | -2.9 | -42 | PKD FP artifact=-5
Cc1cc(N=CC2=C(O)CC(C)(C)CC2=O)no1 | 5 | i | 60* | 1 | 0.01 | 27 | PKD FP artifact=-4
COc1cc(C(=O)N/N=C(\c2ccccc2)c2ccccn2)cc(OC)c1OC | -42 | i | 10 | 3 | -3.9 | x
O=C(c1ccccc1)c1nn(-c2cccc(Cl)c2)c2nc(-c3ccccc3)cc(=O)n12 | -4 | i | -12 | -5 | -0.25 | x
O=C(Nc1ccc(C2=NCCN2)cc1)c1ccc(C(=O)Nc2ccc(C3=NCCN3)cc2)c([N+](=O)[O-])c1 | x | x | x | 4 | -1.7 | x
Clc1ccc(C2=Nn3c(nnc3-c3n[nH]c4c3CCC4)SC2)cc1 | -10 | + | -1 | -2 | -0.75 | -108
Cc1ccc(COc2ccccc2-c2cc(C(=O)N/N=C/c3cccnc3)[nH]n2)cc1 | x | x | x | -77 | x | x
CCOc1ccc2noc3c2c1C(=O)c1ccccc1-3 | -16 | i | 97* | 14 | 2.9 | 36 | PKD FP artifact=62*
Cc1cccc(C)c1OCC(=O)N=Nc1c(O)[nH]c2ccc(Br)cc12 | -36 | i | 0 | 2 | 1.1 | -42
CSC1=NSC2=NC(=O)/C(=C/c3coc4ccc(O)cc4c3=O)C(=N)N12 | -13 | i | -9 | -4 | 0.01 | -14
CCOC(=O)N1CCN(c2cc(NCCC(=O)O)c3c4c(onc24)-c2ccccc2C3=O)CC1 | 6 | i | 56* | 6 | -0.16 | x | PKD FP artifact=14
O=C(NCc1ccco1)c1ccc(CS(=O)(=O)c2cccc(C(F)(F)F)c2)o1 | -2 | i | 5 | -5 | -0.21 | x
COCC(C)n1c(C)cc(C(=O)COC(=O)c2nc3nc(C)cc(C)n3n2)c1C (stereo not given) | 2 | i | 98* | -3 | 0.39 | 53 | PKD FP artifact=-6
CC(C)Cc1nn2c(N)c(/C=C3\C=Nc4ccccc43)c(=O)nc2s1 | 37* | i | -3 | 8 | -0.1 | -305
O=C(c1cccc(NS(=O)(=O)c2ccc(F)c(F)c2)c1)N1CCN(C(c2ccccc2)c2ccccc2)CC1 | 13 | i | -4 | 1 | 2.1 | 7
O=C(Nc1ccccc1Cl)ON=C1c2ccccc2-c2ccccc21 | 4 | i | 61* | -9 | 0.34 | x | PKD FP artifact=-11
CCNc1ccc(Br)cc(C(=O)/C=C/c2c(Cl)cccc2Cl)c1=O | -34 | + | 0 | 2 | u | 10
CCOc1cc(C2NC(=O)NC(c3ccccc3)=C2C(C)=O)ccc1OCC(N)=O (stereo not given) | 0 | i | 1 | -4 | -0.83 | -28
O=S(=O)(c1cccc2cnccc12)N1CCCNCC1 | 11 | i | 104* | -6 | x | -205 | PKD FP artifact=-5
SMILES | Arbovirus inh | Autophagy mod | PKD1 inh | RBBP9 inh | Ins promoter up | INS promoter inh | others
CC1CCCC(C)N1C(=O)Cn1cc(/C=C2/C(=O)Nc3ccccc32)c2ccccc21 (stereo not given) | -3 | i | 51* | 7 | -0.27 | 11 | PKD FP artifact=-8
Cc1ccc(C)c(S(=O)(=O)N2CCN(c3ncccn3)CC2)c1 | 1 | i | 6 | -3 | 0.58 | x
Clc1ccc(CSc2nnc(-c3ccncc3)o2)cc1 | -29 | x | -1 | -6 | -0.03 | x
Cc1ccc(S(=O)(=O)Nc2ccncc2)c(C)c1N(C)S(=O)(=O)c1ccc(F)cc1 | 0 | i | -6 | 0 | -0.18 | -44
Cc1ccc2nc(/C(C#N)=C/c3ccc(-c4cccc([N+](=O)[O-])c4)o3)[nH]c2c1 | -4 | + | -4 | -5 | 0.83 | x
O=C1C2CC=CCC2C(=O)N1c1ccc(NCCc2ccccc2)c([N+](=O)[O-])c1 (stereo not given) | -5 | i | -1 | -5 | x | -73
CCCCn1c(=O)[nH]c2nc3cc(N)ccc3nc2c1=O | -19 | i | 60* | 2 | 4.8* | x | PKD FP artifact=7
Cc1ccc(/C=N/Nc2ccnc3cc(Cl)ccc23)c(C)c1 | -34 | i | 0 | 3 | -1.4 | x
O=C(Nc1cccc([N+](=O)[O-])c1)C12CC3CC(C1)CC(n1cnc([N+](=O)[O-])n1)(C3)C2 | -4 | i | 62* | 4 | 0.32 | x | PKD FP artifact=0
CNC(=O)c1ccc(-c2sc3nc(N4CCOCC4)c4c(c3c2N)CC(C)(C)OC4)o1 | 1 | i | 2 | -4 | 3.2* | -26
CCCNC(=O)c1nnsc1S(=O)(=O)c1ccc(Cl)cc1 | -37 | i | 5 | -7 | 0.75 | i
Cc1c(C(=O)NCc2ccccn2)sc2nc(-c3ccc(F)cc3)cn12 | -37 | i | 0 | 4 | -0.64 | -108
Cc1nc2ccc(NC(=O)N3CCSCC3)cc2s1 | -2 | i | -4 | 0 | -0.41 | -34
CC1(CCc2ccccc2)NC(=O)N(CC(=O)Nc2ccccc2)C1=O (stereo not given) | x | x | x | -7 | -0.02 | x
O=C(Nc1nnc(C2CC2)o1)c1ccc(S(=O)(=O)N2CCc3ccccc3C2)cc1 | -17 | i | -3 | 2 | -0.41 | x
COc1ccc(C2C(C(=O)c3cccs3)=C(O)C(=O)N2c2nncs2)cc1 (stereo not given) | 3 | i | 67* | 2 | 0.3 | x | PKD FP artifact=34
Cc1cc(NC(=O)/C(C#N)=C/c2ccc(-c3ccc(SC(F)F)cc3)o2)n(-c2ccccc2)n1 | -8 | + | 5 | -13 | 3.4* | 27
Cc1cc(C)c(S(=O)(=O)Nc2ccc(O)c(Sc3ncn[nH]3)c2)c(C)c1 | -1 | i | -4 | -9 | 0.27 | -38
NC(=NCCc1c[nH]c2ccccc12)NS(=O)(=O)c1cc(F)ccc1F | 11 | i | 52* | -5 | 0.03 | x | PKD FP artifact=-15
CCOC(=O)c1nn(-c2cccc(Cl)c2)c2nc(Nc3ccccc3)cc(=O)n12 | 34* | i | -3 | 2 | 0.84 | x
CCCNC(=O)CN(c1ccc(F)cc1)S(=O)(=O)c1ccc2c(c1)OCCO2 | 10 | i | 56* | -1 | x | 7 | PKD FP artifact=-14
O=C(COC(=O)c1ccccc1)NCC1CCCO1 (stereo not given) | 11 | i | -2 | -4 | x | -27
